Data on one compound can be found in ChEMBL document CHEMBL1153728, “Quercetin reduces inflammatory pain: inhibition of oxidative stress and cytokine production” (2009).

In test [1] the test system is Mus musculus. Nature of the test: Antinociceptive activity in Swiss mouse assessed as inhibition of PGE2-induced mechanical hypernociception at 100 mg/kg, ip dosed 30 mins before PGE2 challenge measured after 3 hrs by electronic pressure-meter test. Set-up: dose 100 mg/kg. The test is classed as functional, organism-based.
The subject of test [2] is Mus musculus. Nature of the test: Analgesic activity in Swiss mouse assessed as reaction time taken to jump or lick paw at 100 mg/kg, ip after 30 mins of administration by hot plate test. The test is classed as functional, organism-based. Set-up: dose 100 mg/kg. The method in brief:
(§1)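 Male Swiss mice (25-30 g) placed in glass cylinder on hot plate at 55 °C. Two control latencies taken at least 10 min apart; latency rechecked 30 and 60 min after ip dosing. Endpoint is jumping or paw licking, 30 s cutoff.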
(In general: In hot-plate and tail-flick tests a longer latency is read as antinociception.)

In test [3] the test system is Mus musculus. As to the kind of experiment: Muscle relaxant activity in Swiss mouse assessed as motor response at 100 mg/kg, ip after 3 hrs 30 mins by rotarod test. Set-up: dose 100 mg/kg. It counts as functional, organism-based. (In general: The rotarod test checks motor coordination on a turning rod.)
The subject of test [4] is Mus musculus. As to the kind of experiment: Analgesic activity in Swiss mouse assessed as reaction time taken to jump or lick paw at 8 mg/kg, ip after 60 mins of administration by hot plate test. The test is classed as functional, organism-based. Also noted: dose 8 mg/kg. In outline:
as §1

Test [5] relates to Mus musculus. Nature of the test: Inhibition of CXCL1-induced neutrophil recruitment in Swiss mouse subcutaneous plantar tissue assessed as myeloperoxidase activity at 100 mg/kg, ip dosed 30 mins before CXCL1 challenge measured after 3 hrs by spectrophotometry. The test is classed as functional, organism-based. Set-up: dose 100 mg/kg. The method in brief:
(§2)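 Mice given ip 100 mg/kg 30 min before intraplantar carrageenin (100 µg/paw), TNFα (300 pg/paw) or CXCL1 (20 ng/paw). Plantar tissue taken 3 h later into 50 mM K2HPO4 pH 6.0 with 0.5% HTAB, homogenized, centrifuged. Supernatant read with o-dianisidine/H2O2 at 450 nm, compared to neutrophil standard curve.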

Test [6] concerns Mus musculus. Nature of the test: Antinociceptive activity in ip dosed Swiss mouse assessed as inhibition of phenyl-p-benzoquinone-induced writhing response administered 30 mins before phenyl-p-benzoquinone challenge measured for 20 mins. The test is classed as functional, organism-based. The method in brief: (§3)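 Male Swiss mice pretreated ip (3-100 mg/kg) 30 min before ip acetic acid 0.6% v/v (10 mL/kg) or phenyl-p-benzoquinone 1890 µg/kg in 2% DMSO/saline. Cumulative writhing score counted over 20 min; n = 7.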
(In general: In writhing tests, fewer writhes than in controls are read as antinociception.)

For test [7], the system named is Mus musculus. As to the kind of experiment: Antioxidant activity in ip dosed Swiss mouse assessed as inhibition of carrageenan-induced reduction in GSH level dosed 30 mins before carrageenan challenge measured after 3 hrs by fluorescence spectrophotometry. It counts as functional, organism-based. In outline: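 Swiss mice dosed ip 10-100 mg/kg 30 min before intraplantar carrageenin (100 µg/paw) or saline. Plantar skin from five mice pooled 3 h later, homogenized in 100 mM NaH2PO4 pH 8.0/5 mM EGTA, TCA-precipitated. Supernatant reacted with OPT 15 min, fluorescence ex 350/em 420 nm against 0-40 µM GSH standard, in triplicate.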

Test [8] has as its system Mus musculus. As to the kind of experiment: Antiinflammatory activity in Swiss mouse assessed as inhibition of carrageenan-induced paw edema at 100 mg/kg, ip dosed 30 mins before carrageenan challenge measured after 0.5 to 3 hrs. The test is classed as functional, organism-based. Set-up: dose 100 mg/kg. In outline:
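Male Swiss mice; ip pretreatment 30 min before intraplantar carrageenin (100 µg/paw). Paw measured with calliper before and at 30, 60, 120, 180 min after stimulus; edema = VT minus Vo per mouse.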

The test system of test [9] is Mus musculus. As to the kind of experiment: Antinociceptive activity against formalin-induced pain in Swiss mouse assessed as inhibition of paw licking response during second phase at 100 mg/kg, ip dosed 30 mins before formalin challenge measured for 0 to 30 mins. Set-up: dose 100 mg/kg. It counts as functional, organism-based. In outline:
(§4)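 Male Swiss mice dosed ip (100 mg/kg, vehicle 20% Tween 80 in saline) 30 min before intraplantar formalin 0.1% (25 µL). Paw flinches and licking time counted 0-30 min in 5-min intervals, separating first and second phases; n = 6.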

For test [10], the system named is Mus musculus. Nature of the test: Antinociceptive activity in Swiss mouse assessed as inhibition of dopamine-induced mechanical hypernociception at 100 mg/kg, ip dosed 30 mins before dopamine challenge measured after 3 hrs by electronic pressure-meter test. It counts as functional, organism-based. Also noted: dose 100 mg/kg.
Test [11] has as its system Mus musculus. Nature of the test: Inhibition of TNF-alpha-induced neutrophil recruitment in Swiss mouse subcutaneous plantar tissue assessed as myeloperoxidase activity at 100 mg/kg, ip dosed 30 mins before TNFalpha challenge measured after 3 hrs by spectrophotometry. The test is classed as functional, organism-based. Also noted: dose 100 mg/kg. In outline: as §2
Test [12] has as its system Mus musculus. Nature of the test: Antinociceptive activity against formalin-induced pain in Swiss mouse assessed as inhibition of hind paw flinching response during second phase of response at 100 mg/kg, ip dosed 30 mins before formalin challenge measured for 0 to 30 mins. The test is classed as functional, organism-based. Set-up: dose 100 mg/kg. The method in brief:
as §4

The subject of test [13] is Mus musculus. Nature of the test: Antinociceptive activity in Swiss mouse assessed as inhibition of carrageenan-induced mechanical hypernociception at 3 to 100 mg/kg, ip administered 30 mins before carrageenan challenge measured after 3 hrs by electronic pressure-meter test. The test is classed as functional. Particulars: dose mg/kg 3-100; route intraperitoneal. In outline: (§5)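 Male Swiss mice dosed ip (3-100 mg/kg) or po (30-300 mg/kg) in 20% Tween 80/saline 30 min before intraplantar carrageenin (100 µg/paw). Pressure-meter withdrawal threshold (average of three readings) before and 3 h after; Δ threshold in g; n = 5; one-way ANOVA with Tukey test.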

Test [14] concerns Mus musculus. Nature of the test: Antinociceptive activity in ip dosed Swiss mouse assessed as inhibition of acetic acid-induced writhing response administered 30 mins before acetic acid challenge measured for 20 mins. It counts as functional, organism-based. The method in brief:
as §3

The test system of test [15] is Mus musculus. Nature of the test: Antinociceptive activity in Swiss mouse assessed as inhibition of CXCL1-induced mechanical hypernociception at 100 mg/kg, ip dosed 30 mins before CXCL1 challenge measured after 3 hrs by electronic pressure-meter test. It counts as functional. Particulars: route intraperitoneal.
In test [16] the test system is Mus musculus. Nature of the test: Antinociceptive activity in Swiss mouse assessed as inhibition of TNF-alpha-induced mechanical hypernociception at 100 mg/kg, ip dosed 30 mins before TNFalpha challenge measured after 3 hrs by electronic pressure-meter test. It counts as functional. Particulars: route intraperitoneal.
Test [17] relates to Mus musculus. As to the kind of experiment: Analgesic activity in Swiss mouse assessed as reaction time taken to jump or lick paw at 8 mg/kg, ip after 30 mins of administration by hot plate test. It counts as functional, organism-based. Also noted: dose 8 mg/kg. The method in brief: as §1
In test [18] the test system is Mus musculus. Nature of the test: Antinociceptive activity in Swiss mouse assessed as inhibition of carrageenan-induced mechanical hypernociception at 100 mg/kg, ip dosed 3 hrs before carrageenan challenge measured after 3 hrs by electronic pressure-meter test. The test is classed as functional, organism-based. Also noted: dose 100 mg/kg. In outline:
(§6)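 Male Swiss mice given 100 mg/kg ip at 12, 6, 3 h or 30 min before intraplantar carrageenin (100 µg/paw). Mechanical withdrawal threshold by electronic pressure-meter (mean of three readings) at 1, 3 and 5 h after stimulus, expressed as change from baseline.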

The subject of test [19] is Mus musculus. As to the kind of experiment: Inhibition of carrageenan-induced neutrophil recruitment in Swiss mouse subcutaneous plantar tissue assessed as myeloperoxidase activity at 100 mg/kg, ip dosed 30 mins before carrageenan challenge measured after 3 hrs by spectrophotometry. It counts as functional, organism-based. Also noted: dose 100 mg/kg. The method in brief: as §2

For test [20], the system named is Mus musculus. As to the kind of experiment: Antinociceptive activity in Swiss mouse assessed as inhibition of carrageenan-induced mechanical hypernociception at 300 mg/kg, po dosed 30 mins before carrageenan challenge measured after 3 hrs by electronic pressure-meter test. The test is classed as functional. In outline: as §5
In test [21] the test system is Mus musculus. As to the kind of experiment: Inhibition of carrageenan-induced IL1-beta production in Swiss mouse subcutaneous plantar tissue at 100 mg/kg, ip dosed 30 mins before carrageenan challenge measured after 3 hrs by ELISA. Particulars: sc. The test is classed as functional. In outline: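 Mice dosed ip 100 mg/kg 30 min before intraplantar carrageenin (100 µg/paw). Paw skin removed 3 h later under terminal anesthesia, homogenized in protease-inhibitor buffer. IL-1β measured by ELISA as pg/paw, with saline-injected controls; n = 5.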

Test [22] deals with Mus musculus. Nature of the test: Analgesic activity in Swiss mouse assessed as reaction time taken to jump or lick paw at 100 mg/kg, ip after 60 mins of administration by hot plate test. The test is classed as functional, organism-based. Also noted: dose 100 mg/kg. In outline: as §1
The test system of test [23] is Mus musculus. As to the kind of experiment: Antinociceptive activity in ip dosed Swiss mouse assessed as inhibition of carrageenan-induced mechanical hypernociception administered 30 mins before carrageenan challenge measured after 3 hrs by electronic pressure-meter test. The test is classed as functional, organism-based. The method in brief: as §5
The test system of test [24] is Mus musculus. Nature of the test: Antinociceptive activity in Swiss mouse assessed as inhibition of carrageenan-induced mechanical hypernociception at 100 mg/kg, ip dosed 30 mins before carrageenan challenge measured after 1 to 5 hrs by electronic pressure-meter test. The test is classed as functional, organism-based. Set-up: dose 100 mg/kg. The method in brief:
as §6

The structures appear in SMILES notation. Active and inactive are the calls of the source.

Consider `O=c1c(O)c(-c2ccc(O)c(O)c2)oc2cc(O)cc(O)c12` [QUERCETIN], for which the outcome in the test with Mus musculus [1], in the test on Mus musculus [2], with Mus musculus [3], with Mus musculus [5], in the test with Mus musculus [10] and in the test on Mus musculus [11] was inactive. Moreover, the outcome in the test with Mus musculus [19] and with Mus musculus [22] was inactive. For the same compound, the outcome in the test with Mus musculus [4], with Mus musculus [9], in the test with Mus musculus [12] and in the test on Mus musculus [17] was Active. In addition, the inhibition result in the test on Mus musculus [6], in the test with Mus musculus [7], with Mus musculus [14] and in the test with Mus musculus [23] was “Dose-dependent effect” each time. For the same compound, the inhibition result with Mus musculus [8], in the test on Mus musculus [18] and in the test on Mus musculus [24] was “Active” each time. The “inhibition (INH)” value with Mus musculus [13] was 59%. Besides, the results for the inhibition in vivo at 100 mg/kg in the test with Mus musculus [15], in the test with Mus musculus [16] and in the test with Mus musculus [21] were 43%, 51% and 36%, respectively. The inhibition in vivo (in general, the drop in the measured response relative to a control, in per cent) at 300 mg/kg in the test on Mus musculus [20] was determined as 55%.
